Assay outcomes (PubChem)
Rows were chosen to be rich in hits. Some 5.4% of all compounds tested hit in one or more screens of this group.
Cav32 inh: inhibitors of human Cav3.2 T-type calcium channel; O95180; Cav3.2-expressing cells, Fluo-4 calcium fluorescence FDSS; stronger effect = lower value; B-score at 10 µM; hit rate 4% among 100,000;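 active = single-dose well whose peak fluorescence ratio is a statistical outlier from its plate by either plate-standardised score or position-corrected B-score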
DAT uptake mod: modulates human dopamine transporter uptake under cocaine; LLC-PK1 hDAT cells, [14C]-dopamine uptake with cocaine IC80; actives deviate in either direction; Q01959; B-score at 10 µM; hit rate 1.3% among 110,000;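 active = Z score or B-score, a plate-position-corrected score, falls beyond the plate's 99.7% confidence bounds, in either direction; inactive = both scores lie inside the 99.7% bounds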;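 also: scored against the spread of the other compound wells on the same plate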
HIV Rev-RRE inh: HIV Rev-RRE protein-RNA interaction inhibition; P05866; Rev peptide-RRE RNA binding, FRET; inhibition, % at 8 µM; hit rate 0.79% among 97,000; AID 704;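 active = inhibition above the screen-wide mean plus 3 SD, cut at about 35% in these data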;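 also: 0% = median DMSO wells and 100% = median Neomycin B control wells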
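Assay system: labelled RRE RNA duplex and labelled Rev peptide / Medium: HEPES pH 7.5 salt buffer with EDTA / Reagent: labelled Rev peptide / Schedule: 5 + 15 min at 25 °C / Signal: FRET, excitation 480 nm, emission 540 nm donor and 671 nm acceptor / Benchmarks: DMSO and neomycin B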
EphB4 ephrin blk: EphB4-ephrin-B2 interaction antagonism; EphB4 LBD / TNYL-RAW-Alexa532 peptide, fluorescence polarization; inhibition, % at 7 µM; hit rate 0.15% among 97,000; AID 720;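 active = inhibition above the screen-wide mean inhibition plus 3 SD, cut at about 15% in these data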;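 also: 0% = DMSO wells and 100% = excess unlabeled TNYL-RAW peptide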
* = called active by the depositor; nt = not tested or not shown; [ ] = another dose, or the depositor's remark.

SMILES	Cav32 inh	DAT uptake mod	HIV Rev-RRE inh	EphB4 ephrin blk
C1=C(c2c[nH]c3ccccc23)CCNC1	-0.901	-0.554	99.2*[fluorescence artefact?]	11.9
C=CCN1CC[C@]23c4c5ccc(O)c4O[C@H]2/C(=N/NC(=O)c2ccccc2)CC[C@@]3(O)[C@H]1C5	nt	0.632	nt	nt
CC(C)C/C(=N/O)c1c[nH]c2ccccc12	-3.03	4.25*	2.0	0.6
C=C(C)[C@@]12OC3(c4ccccc4)O[C@@H]1C1[C@@H]4O[C@]4(CO)[C@@H](O)[C@]4(O)C(=O)C(C)=C[C@H]4[C@@]1(O3)[C@H](C)[C@H]2OC(=O)/C=C/C=C/c1ccccc1 (stereo partly drawn)	-4.42*	-6.26*	nt	nt
C=CCn1c(O)c(C=NCCN(C)C)c(=O)[nH]c1=O	0.254	0.175	37.8*	3.5
O=c1[nH]c(=O)n(CCC2=CCCCC2)c(O)c1C=NC1CCN(Cc2ccccc2)CC1	1.86	-0.166	6.6	3.2
CC(C)N1CC=C(c2c[nH]c3ccccc23)CC1	-0.322	-0.147	-3.1	1.7
CCOC(=O)c1c(N)n(CCN2CCCCC2)c2nc3ccccc3nc12	-0.42	1.18	37.7*	5.4
CC(C)(C)OC(=O)c1c(N)n(Cc2ccco2)c2nc3ccccc3nc12	-5.32*	0.448	33.5	1.1
COc1ccc2nc(/N=C/c3c(O)n(-c4cccc(Cl)c4)c(=O)[nH]c3=O)sc2c1	0.472	-1.62	35.9*	10.4
C[C@H]1O[C@@H](O[C@H]2[C@@H](O)C[C@H](O[C@H]3[C@@H](O)C[C@H](O[C@H]4CC[C@@]5(C)[C@H](CC[C@@H]6[C@@H]5CC[C@]5(C)[C@@H](C7=CC(=O)OC7)CC[C@]65O)C4)O[C@@H]3C)O[C@@H]2C)C[C@H](O)[C@@H]1O	-0.0576	-7.19*	nt	nt
COC(=O)C1=C(c2ccc(S(C)(=O)=O)cc2)C[C@@H]2CC[C@H]1N2C(=O)NC1CCCCC1	1.83	-0.673	nt	nt
Cc1ccc(-n2c(-c3cccs3)nc3ccccc3c2=O)cc1	nt	nt	9.2	5.3
CN1C(=O)C(=Cc2ccccc2Oc2ccc(Cl)c(F)c2)C(=O)N(C)C1=O	-4.75*	1.48	8.9	2.8
c1ccc2c(c1)[nH]c1cnccc12	-0.0758	-0.434	nt	nt
CCCCCCn1c(O)c(C=NC2CCN(Cc3ccccc3)CC2)c(=O)[nH]c1=O	-3.31*	-0.178	5.2	-2.0
C=CCn1c(O)c(C=Nc2ccc(N(CC)CC)cc2)c(=O)[nH]c1=O	0.443	-1.25	56.2*	-0.9
CN(C)c1ccc(N=Cc2c(O)n(CCC3=CCCCC3)c(=O)[nH]c2=O)cc1	0.0795	-1	9.6	1.7
O=C(N/N=C1/CN2CCC1CC2)c1cc2ccccc2cc1O	-0.0212	-8.23*	11.5	11.2
COC(=O)C1=C(c2cc3ccccc3o2)C[C@@H]2CC[C@H]1N2C(=O)NCc1cccc2ccccc12	-3.62*	1.82	nt	nt
COc1cc(C[C@@H](C)N)c(OC)cc1I	-0.0567	-0.678	nt	nt
Cc1c2ccncc2c(C)c2c1[nH]c1ccccc12	-4.4*	-0.00732	nt	nt
CC(C)CCNC(=O)c1c(N)n(CC2CCCO2)c2nc3ccccc3nc12 (stereo not drawn)	-4.2*	1.02	7.5	-5.8
CCN(CC)c1ccc(N=Cc2c(O)n(CCC3=CCCCC3)c(=O)[nH]c2=O)cc1	-5.58*	0.603	41.6*	8.6
CCC(C)NC(=O)c1c(N)n(CC2CCCO2)c2nc3ccccc3nc12 (stereo not drawn)	-8.71*	1.77	nt	nt
SMILES	Cav32 inh	DAT uptake mod	HIV Rev-RRE inh	EphB4 ephrin blk
Cc1ccccc1-n1c(O)c(C=Nc2ccc(N(C)C)cc2)c(=O)[nH]c1=O	0.0466	0.345	41.3*	-5.4
CCC(C)(C)n1nnnc1CN1CCC(n2c(C)nc3cc(C(F)(F)F)ccc32)CC1	4.03*	1.3	-3.7	-1.1
CCCCn1c(N)c(C(=O)NCCN2CCOCC2)c2nc3ccccc3nc21	-0.324	2.11	3.1	-0.7
COC(=O)C1=C(c2ccccc2)C[C@@H]2CC[C@H]1N2C(=O)NC1CCCCC1	-1.77	0.375	nt	nt
C=CCn1c(O)c(C=NCCN2CCNCC2)c(=O)[nH]c1=O	0.00909	-0.572	9.2	2.5
CNCC1(c2ccccc2)CCCC1	0.19	-7.39*	-1.6	-7.7
O=C(/C=C/c1ccccc1)NCCc1cnc[nH]1	0.936	-0.249	nt	nt
O=c1[nH]c(CN2CC=C(c3ccccc3)CC2)nc2cc(C(F)(F)F)ccc12	-0.75	0.304	44.5*	-0.1
C[C@@H]1O[C@@H](O[C@H]2C[C@@H](O)[C@]3(CO)[C@H]4[C@H](O)C[C@]5(C)[C@@H](C6=CC(=O)OC6)CC[C@]5(O)[C@@H]4CC[C@]3(O)C2)[C@H](O)[C@H](O)[C@H]1O	-0.0977	-6.57*	nt	nt
CCOC(=O)C1CCN(C(C)C(=O)c2c(C)[nH]c3cc(C)ccc23)CC1 (stereo not drawn)	0.812	-0.242	1.4	-0.1
CCN(CC)C1=NC(=[N+](CC)CC)c2ccccc21	0.0951	-2.98*	1.2	4.0
CCNCC1(c2ccc(OC)c(OC)c2)CCCC1	-0.199	0.388	5.2	5.7
CC(=NCCCn1ccnc1)c1c(O)n(C)c(=O)n(C)c1=O	0.614	0.574	1.7	2.8
CCC(CO)Nc1ccc([N+](=O)[O-])c2cccnc12 (stereo not drawn)	0.101	-2.34	3.7	0.1
CCN1CCN(Cc2nnnn2C(C)(C)C)CC1	0.215	-1.12	0.5	-13.9
CCC(=NCc1ccc2c(c1)OCO2)c1c(O)n(C2CCCCC2)c(=O)[nH]c1=O	-5.77*	0.852	10.5	9.5
CN(C)C1(c2nnnn2CCOC(=O)Nc2ccc(Cl)cc2)CCCCC1	-2.96*	1.71	13.6	4.6
CC(C(=O)c1c[nH]c2ccccc12)N1CCSCC1 (stereo not drawn)	-1.25	0.244	10.5	-0.8
COCCNC(=O)c1c(N)n(Cc2ccco2)c2nc3ccccc3nc12	-1.57	2	36.0*	-3.8
Cc1ccc(C(=O)C2(C)N(O)C(C)C(c3cccs3)=[N+]2[O-])cc1 (stereo not drawn)	0.762	-0.441	3.7	8.5
Nc1c(C(=O)NCCN2CCOCC2)c2nc3ccccc3nc2n1Cc1ccco1	-1.74	1.48	44.9*	2.9
COC(=O)C1=C(c2ccccc2)C[C@@H]2CC[C@H]1N2C(=O)N1CCC(O)CC1	0.735	-0.317	nt	nt
O=c1c(C=NCc2cccs2)c(O)n(C2CCCCC2)c(=O)n1C1CCCCC1	-4.36*	1.17	7.6	1.6
O=c1c(C=NCCN2CCNCC2)c(O)n(C2CCCCC2)c(=O)n1C1CCCCC1	-0.272	0.0112	3.0	3.3
COc1ccc(OCC(=O)N2CCN(Cc3c[nH]c4ccccc34)CC2)cc1	1.05	4.26*	4.2	-2.2
CCc1ccc(C(=O)C23CN4CN(CN(C4)C2)C3)cc1	0.917	0.339	6.8	4.0
O=C(Nc1cccc2ccccc12)c1nn(C23CC4CC(CC(C4)C2)C3)cc1Br	-1.37	0.45	3.0	-1.9
COC(=O)C1=C(c2cccc(OC)c2OC)C[C@@H]2CC[C@H]1N2C(=O)NCCS(C)=O (stereo partly drawn)	-0.612	-1.48	nt	nt
CCN(CC)c1ccc(/C=C2/C(=O)NC(=O)N(CC3CCCO3)C2=O)cc1 (stereo not drawn)	0.433	0.918	89.5*[fluorescence artefact?]	4.8
